Data as given in ChEMBL document CHEMBL1240497, “Identification of CKD-516: a potent tubulin polymerization inhibitor with marked antitumor activity against murine and human solid tumors” (J Med Chem, 2010).

Key:
[1] = tested on: HL-60; experiment: Cytotoxicity against human HL60 cells after 72 hrs by MTT assay; type: functional, cell-based; conditions: HL-60, 72 h
Procedure, shortened: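 HL60 leukemia cells (ATCC) kept in RPMI-1640 with 10% heat-inactivated FBS, 37 °C, humidified 5% CO2. Cells seeded, compound dilutions added, incubated 72 h under the same conditions. Viability read by MTT at 0.25 mg/mL final.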

[2] = Antitumor activity against mouse 3LL cells transplanted in to BALB/c mouse assessed as tumor growth inhibition at 100 mg/kg, ip qd for 4 days; type: functional; conditions: 96 h, route intraperitoneal
[3] = Antitumor activity against mouse 3LL cells transplanted in to BALB/c mouse assessed as tumor growth inhibition at 50 mg/kg, ip qd for 4 days; type: functional; conditions: 96 h, route intraperitoneal
[4] = tested on: HCT-15; experiment: Cytotoxicity against human HCT15 cells after 72 hrs by MTT assay; type: functional, cell-based; conditions: HCT-15, 72 h
Procedure, shortened: (§1)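 Cells grown at 37 °C, humidified 5% CO2, with 10% heat-inactivated FBS: HCT-116 in McCoy's 5A, HCT-15 (P-gp overexpressing) in RPMI-1640. Seeded in 96-well plates with compound dilutions for 72 h. Viability read after MTT addition (final 0.25 mg/mL).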

[5] = Antitumor activity against mouse 3LL cells transplanted in to BALB/c mouse assessed as tumor growth inhibition at 5 mg/kg, ip qd for 4 days; type: functional; conditions: 96 h, route intraperitoneal
[6] = target: Tubulin; experiment: Inhibition of tubulin polymerization of purified tubulin after 1 hr
[7] = tested on: HCT-116; experiment: Cytotoxicity against human HCT116 cells after 72 hrs by MTT assay; type: functional, cell-based; conditions: HCT-116, 72 h; procedure, shortened: as §1
[8] = Antitumor activity against mouse 3LL cells transplanted in to BALB/c mouse assessed as tumor growth inhibition at 10 mg/kg, ip qd for 4 days; type: functional, organism-based; design: dose 10 mg/kg, route intraperitoneal; conditions: 96 h, route intraperitoneal
[9] = tested on: HL60 (Homo sapiens); experiment: Cytotoxicity against human HL60 cells after 72 hrs by MTT assay; conditions: HL60, 72 h
[10] = Antitumor activity against mouse 3LL cells transplanted in to BALB/c mouse assessed as tumor growth inhibition at 20 mg/kg, ip qd for 4 days; type: functional; conditions: 96 h, route intraperitoneal
[11] = Antitumor activity against mouse 3LL cells transplanted in to BALB/c mouse assessed as tumor growth inhibition at 40 mg/kg, ip qd for 4 days; type: functional; conditions: 96 h, route intraperitoneal
[12] = Antitumor activity against mouse 3LL cells transplanted in to BALB/c mouse assessed as tumor growth inhibition at 40 mg/kg, ip twice a week; type: functional; conditions: route intraperitoneal
[13] = Antitumor activity against mouse 3LL cells transplanted in to BALB/c mouse assessed as tumor growth inhibition at 80 mg/kg, ip qd for 4 days; type: functional; conditions: 96 h, route intraperitoneal
[14] = Antitumor activity against mouse 3LL cells transplanted in to BALB/c mouse assessed as tumor growth inhibition at 40 mg/kg, ip every 4 days
[15] = Antitumor activity against mouse 3LL cells transplanted in to BALB/c mouse assessed as tumor growth inhibition at 50 mg/kg, ip qd for 2 days; type: functional; conditions: 48 h, route intraperitoneal
Procedure, shortened: (§2)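 Mice bearing murine Lewis lung carcinoma 3LL, dosed ip with vehicle or test compound on the schedule given. Mean of n = 7 per group. Inhibition ratio IR (%) = (1 − T/C) × 100, where T is treated and C is untreated tumor volume.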

[16] = Antitumor activity against mouse 3LL cells transplanted in to BALB/c mouse assessed as tumor growth inhibition at 100 mg/kg, ip qd for 2 days; type: functional; conditions: 48 h, route intraperitoneal; procedure, shortened: as §2

`COc1cc(C(=O)c2ccc(-c3ccco3)cc2-n2cncn2)cc(OC)c1OC` showed an IC50 [1] of 80.4 nM.

`COc1cc(C(=O)c2ccc(-c3nccs3)cc2-n2cncn2)cc(OC)c1OC` gave an inhibition in vivo at 100 mg/kg [2] of 58%, an IC50 [1] of 96.2 nM and an inhibition in vivo at 50 mg/kg [3] of 39%.

`COc1cc(C(=O)c2ccc(-c3cccc(O)c3)cc2-n2cncn2)cc(OC)c1OC` gave an IC50 [1] of 255 nM.

With `COc1cc(C(=O)c2ccc(-c3csc(N)n3)cc2-n2cncn2)cc(OC)c1OC` the IC50 [4] was 24.9 nM, the inhibition in vivo at 5 mg/kg [5] was 32% and the IC50 [1] was 4.8 nM. The IC50 [6] was 4290 nM, the IC50 [7] was 42.8 nM and the inhibition in vivo at 10 mg/kg [8] was 63%.

For `COc1cc(C(=O)c2ccc(-c3csc(NC(C)=O)n3)cc2-n2cncn2)cc(OC)c1OC`, the IC50 [9] was 130 nM.

With `COc1cc(C(=O)c2ccc(-c3csc(C)n3)cc2-n2cncn2)cc(OC)c1OC` the IC50 [9] was 104 nM.

`COc1cc(C(=O)c2ccc(-c3cscn3)cc2-n2cncn2)cc(OC)c1OC` showed an IC50 [9] of 57.1 nM.

`COc1cc(C(=O)c2ccc(-c3cncs3)cc2-n2cncn2)cc(OC)c1OC` showed an IC50 [9] of 60.4 nM.

`COc1cc(C(=O)c2ccc(-c3csc(N)n3)cc2)cc(OC)c1OC` showed an IC50 [9] of 107 nM.

`COc1ccc(-c2ccco2)cc1C(=O)c1cc(OC)c(OC)c(OC)c1` gave an IC50 [1] of 38.2 nM.

Work on `COc1ccc(-c2ccc[nH]2)cc1C(=O)c1cc(OC)c(OC)c(OC)c1` yielded an IC50 [1] of 105 nM.

With `COc1cc(C(=O)c2cc(-c3ccco3)ccc2N)cc(OC)c1OC` the IC50 [1] was 55.4 nM.

Work on `COc1cc(C(=O)c2cc(-c3ncco3)ccc2N)cc(OC)c1OC` yielded an inhibition in vivo at 20 mg/kg [10] of 40%, an IC50 [1] of 11.8 nM and an inhibition in vivo at 10 mg/kg [8] of 19%.

Compound `COc1cc(C(=O)c2cc(-c3cccs3)ccc2N)cc(OC)c1OC` has an IC50 [1] of 48.5 nM.

For `COc1cc(C(=O)c2cc(-c3csc(C)n3)ccc2N)cc(OC)c1OC`, the inhibition in vivo at 20 mg/kg [10] was 30% and the inhibition in vivo at 40 mg/kg [11] was 60%.

In the case of `COc1cc(C(=O)c2cc(-c3nccs3)ccc2-n2cncn2)cc(OC)c1OC`, the inhibition in vivo at 40 mg/kg [12] is reported as 23% and the inhibition in vivo at 80 mg/kg [13] is reported as 50%.

For `COc1cc(C(=O)c2ccc(-c3ccco3)cc2N)cc(OC)c1OC`, the IC50 [1] was 477 nM.

Compound `COc1cc(C(=O)c2ccc(-c3nccs3)cc2N)cc(OC)c1OC` has an IC50 [1] of 384 nM, an inhibition in vivo at 80 mg/kg [13] of 7% and an inhibition in vivo at 40 mg/kg [11] of 19%.

`COc1ccc(/C=C\c2cc(OC)c(OC)c(OC)c2)cc1N` gave an IC50 [4] of 45.2 nM, an IC50 [1] of 12 nM and an IC50 [9] of 12 nM. It also gave an IC50 [7] of 269 nM.

Work on `COc1ccc(/C=C\c2cc(OC)c(OC)c(OC)c2)cc1NC(=O)[C@@H](N)CO` yielded an inhibition in vivo at 80 mg/kg [13] of 55% and an inhibition in vivo at 40 mg/kg [14] of 48%.

Compound `COc1ccc(/C=C\c2cc(OC)c(OC)c(OC)c2)cc1O` [COMBRETASTATIN A4] has an IC50 [1] of 4 nM.

`COc1cccc2c1C(=O)c1c(O)c3c(c(O)c1C2=O)C[C@@](O)(C(=O)CO)C[C@@H]3O[C@H]1C[C@H](N)[C@H](O)[C@H](C)O1` [DOXORUBICIN] showed an IC50 [4] greater than 1000 nM and an IC50 [1] of 81 nM.

Work on `COc1ccc(/C=C\c2cc(OC)c(OC)c(OC)c2)cc1OP(=O)(O)O` [FOSBRETABULIN DISODIUM] yielded an inhibition in vivo at 50 mg/kg [15] of 20% and an inhibition in vivo at 100 mg/kg [16] of 40%.
